Reference: ChEMBL document CHEMBL1128218, “New alpha-thiol dipeptide dual inhibitors of angiotensin-I converting enzyme and neutral endopeptidase EC 3.4.24.11” (J Med Chem, 1995)

What was measured:
Neprilysin = biological target: T1, Neprilysin (Rattus norvegicus, UniProt P07861); experiment: Evaluation of in vitro inhibitory activity against Neutral endopeptidase
T1 sequence (P07861 whole entry): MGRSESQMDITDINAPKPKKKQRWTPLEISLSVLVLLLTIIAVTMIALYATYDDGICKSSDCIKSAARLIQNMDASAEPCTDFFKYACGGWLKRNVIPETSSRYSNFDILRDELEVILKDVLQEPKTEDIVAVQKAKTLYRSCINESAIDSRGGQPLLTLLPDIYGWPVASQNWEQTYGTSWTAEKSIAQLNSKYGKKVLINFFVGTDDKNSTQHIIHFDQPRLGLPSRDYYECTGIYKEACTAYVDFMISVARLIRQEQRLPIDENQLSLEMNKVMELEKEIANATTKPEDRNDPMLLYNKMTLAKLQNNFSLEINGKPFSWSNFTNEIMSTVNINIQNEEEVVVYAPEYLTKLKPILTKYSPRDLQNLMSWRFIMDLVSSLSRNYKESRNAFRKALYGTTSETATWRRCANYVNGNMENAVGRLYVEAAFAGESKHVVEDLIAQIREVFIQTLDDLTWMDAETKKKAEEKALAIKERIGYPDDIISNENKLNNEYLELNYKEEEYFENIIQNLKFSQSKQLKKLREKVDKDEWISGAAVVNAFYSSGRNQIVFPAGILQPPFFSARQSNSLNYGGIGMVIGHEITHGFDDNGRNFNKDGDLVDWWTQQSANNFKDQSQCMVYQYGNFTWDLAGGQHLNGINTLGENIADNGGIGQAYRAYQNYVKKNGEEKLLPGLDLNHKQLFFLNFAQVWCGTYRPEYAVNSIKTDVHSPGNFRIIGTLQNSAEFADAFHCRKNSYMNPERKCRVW
Method in brief: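 Rat kidney cortex membrane homogenate (4.2 μg protein) preincubated 10 min at 25 °C with increasing inhibitor concentrations. Then 500 μM GAAP (final) in 50 mM Tris pH 7.4 with leucine aminopeptidase M, 25 min at 25 °C. Done in duplicate; IC50 from curves of seven points near the IC50.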

[1] = biological target: T2, Angiotensin-converting enzyme (Rattus norvegicus) (UniProt P47820); experiment: Evaluation of plasma inhibition of Angiotensin I converting enzyme activity in conscious rat 1 hour after intravenous administration at a dose of 10 mg/kg; format: functional, organism-based; design: dose 10 mg/kg
T2 sequence (whole entry): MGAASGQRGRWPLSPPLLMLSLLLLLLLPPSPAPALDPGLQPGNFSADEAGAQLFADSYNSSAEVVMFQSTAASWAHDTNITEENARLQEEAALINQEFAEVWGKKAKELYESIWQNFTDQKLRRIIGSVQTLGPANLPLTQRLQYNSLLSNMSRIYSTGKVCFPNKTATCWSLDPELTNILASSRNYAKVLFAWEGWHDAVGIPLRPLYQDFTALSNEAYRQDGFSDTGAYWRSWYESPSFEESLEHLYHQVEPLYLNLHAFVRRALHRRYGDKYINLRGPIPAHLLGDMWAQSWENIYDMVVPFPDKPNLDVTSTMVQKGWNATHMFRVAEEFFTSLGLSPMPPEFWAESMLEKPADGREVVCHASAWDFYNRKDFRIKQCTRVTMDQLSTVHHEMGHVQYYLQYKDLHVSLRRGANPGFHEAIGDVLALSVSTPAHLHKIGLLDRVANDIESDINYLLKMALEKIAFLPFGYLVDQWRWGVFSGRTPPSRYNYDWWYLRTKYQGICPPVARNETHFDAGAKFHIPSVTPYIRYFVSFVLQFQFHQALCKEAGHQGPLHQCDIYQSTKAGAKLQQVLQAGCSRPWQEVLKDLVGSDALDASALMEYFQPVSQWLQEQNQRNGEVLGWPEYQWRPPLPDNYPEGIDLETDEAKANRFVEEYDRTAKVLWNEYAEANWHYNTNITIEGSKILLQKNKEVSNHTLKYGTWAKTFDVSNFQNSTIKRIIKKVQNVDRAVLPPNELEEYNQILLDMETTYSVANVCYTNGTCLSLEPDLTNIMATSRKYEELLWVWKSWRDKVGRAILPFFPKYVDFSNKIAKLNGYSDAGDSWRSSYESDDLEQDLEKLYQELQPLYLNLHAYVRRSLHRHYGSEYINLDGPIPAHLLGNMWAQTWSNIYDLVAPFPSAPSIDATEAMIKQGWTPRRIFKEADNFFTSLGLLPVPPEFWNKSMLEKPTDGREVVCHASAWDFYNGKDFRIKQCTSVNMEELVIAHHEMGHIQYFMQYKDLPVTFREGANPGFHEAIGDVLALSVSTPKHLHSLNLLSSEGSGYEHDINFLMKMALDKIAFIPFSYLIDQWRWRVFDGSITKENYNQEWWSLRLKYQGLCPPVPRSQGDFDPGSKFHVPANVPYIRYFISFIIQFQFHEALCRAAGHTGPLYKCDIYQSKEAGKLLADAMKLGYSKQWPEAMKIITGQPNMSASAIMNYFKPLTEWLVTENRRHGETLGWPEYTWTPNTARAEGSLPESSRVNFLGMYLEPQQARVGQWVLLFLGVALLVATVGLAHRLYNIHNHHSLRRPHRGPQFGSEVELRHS
Method in brief: (§1)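 Male conscious normotensive Sprague-Dawley rats (275-390 g) fitted the day before with femoral arterial and venous catheters under methohexital anesthesia. Three angiotensin-I challenges (300 ng/kg iv) given as baseline. Compound given iv, ia or po (12.3 mg/kg po dose in 3% cornstarch at 1 mg/mL), then AI challenges repeated at set times. Pressor response compared with the mean baseline response and expressed as % inhibition.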

[2] = biological target: T2, Angiotensin-converting enzyme (Rattus norvegicus); experiment: Evaluation of plasma inhibition of Angiotensin I converting enzyme activity in conscious rat 4 hours after intravenous administration at a dose of 10 mg/kg; format: functional, organism-based; design: dose 10 mg/kg; method in brief: as §1
[3] = biological target: T2, Angiotensin-converting enzyme (Rattus norvegicus); experiment: Evaluation of plasma inhibition of Angiotensin I converting enzyme activity in conscious rat 2 hours after intravenous administration at a dose of 10 mg/kg; format: functional, organism-based; design: dose 10 mg/kg; method in brief: as §1

IC50 (Neprilysin) [nM] | inhibition [1] [%] | inhibition [2] [%] | inhibition [3] [%] | SMILES
1.5 | 90 | 83 | 91 | CC(C)[C@H](S)C(=O)NC1(C(=O)N[C@@H](Cc2ccc(O)cc2)C(=O)O)CCCC1
5 | 91 | 30 | 43 | CC(C)[C@H](S)C(=O)NC1(C(=O)N[C@@H](Cc2ccc(O)cc2)C(=O)O)CC1
1.8 | 85 | 38 | 80 | CC(C)[C@H](S)C(=O)NC1(C(=O)N[C@@H](Cc2ccc(F)cc2)C(=O)O)CCCC1
25 | 86 | 24 | 59 | CC(C)[C@H](S)C(=O)NC1(C(=O)N[C@@H](Cc2ccc(O)cc2)C(=O)O)Cc2ccccc2C1
6.4 | 43 | 4 | 27 | CC(C)[C@H](S)C(=O)NC1(C(=O)N[C@@H](Cc2ccc(O)cc2)C(=O)O)CCOCC1

The remaining lines, values behind:

SMILES | IC50 (Neprilysin) [nM] | inhibition [1] [%] | inhibition [2] [%] | inhibition [3] [%]
CC(C)[C@H](S)C(=O)NC1(C(=O)N[C@@H](Cc2cccs2)C(=O)O)CCCC1 | 1.5 | 79 | 44 | 68
CC(C)[C@H](S)C(=O)NC1(C(=O)N[C@@H](Cc2ccsc2)C(=O)O)CCCC1 | 2.6 | 97 | 87 | 100
O=C(O)[C@H](Cc1ccc(O)cc1)NC(=O)C1(NC(=O)[C@@H](S)Cc2ccccc2)CCCC1 | 3 | 86 | 43 | 75
CC(C)[C@H](S)C(=O)NC1(C(=O)N[C@@H](Cc2ccccn2)C(=O)O)CCCC1 | 3 | 73 | 28 | 52
CC(C)[C@H](S)C(=O)NC1(C(=O)N[C@@H](CCc2ccccc2)C(=O)O)CCCC1 | 1.2 | 72 | 79 | 69
O=C(CS)NC1(C(=O)N[C@@H](Cc2ccc(O)cc2)C(=O)O)CCCC1 | 15 | 44 | 7 | 15
CC(C)[C@H](S)C(=O)NC1(C(=O)N[C@@H](Cc2c[nH]c3ccccc23)C(=O)O)CCCC1 | 2.1 | 98 | 86 | 92
CC(C)[C@H](S)C(=O)NC(C)(C)C(=O)N[C@@H](Cc1ccc(O)cc1)C(=O)O | 9.2 | 88 | 69 | 81
